SUMO1-SIM PPI: SUMO1-SIM interaction modulation. P63165. SUMO1 binding to a labelled peptide, TR-FRET, 1 h. inhibition, % at 20 µM. 0.33% of 360,000 active. AID 602429; in the data active = inhibition above about 37%
Target sequence (P63165 whole entry, looked up): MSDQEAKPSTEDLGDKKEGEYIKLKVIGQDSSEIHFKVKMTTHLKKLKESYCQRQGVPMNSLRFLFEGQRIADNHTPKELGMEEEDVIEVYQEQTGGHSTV
STEP block: STEP (human) phosphatase inhibition; P54829; recombinant STEP, OMFP fluorogenic substrate, fluorescence; inhibition, % at 20 µM; 0.25% of 360,000 active; AID 588621;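 active = inhibition at 20 µM, scaled per plate between control wells, above about 37%, limit read from the data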;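 also: 0% = DMSO with enzyme and substrate and 100% = substrate only without enzyme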
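medium = Bis-Tris buffer pH 6.0, 2.5 mM DTT, 0.005% Tween 20 | test system = STEP (striatal-enriched tyrosine phosphatase) enzyme, cell-free | measure = normalized % inhibition | compound dosing = 20 µM, 1% DMSO | also added = 25 µM OMFP | schedule = reaction 20 min, ambient temperature | measured by = fluorescence read at 480 nm ex / 540 nm em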
Scp-1 inhibitor: blocks human Scp-1 phosphatase activity; Recombinant Scp1, phosphopeptide, malachite green phosphate absorbance; 0.88% of 340,000 active; AID 493091; Q9GZU7; inhibition, % at 20 µM;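 active = inhibition above about 50% at 20 µM, limit read from the data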;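 also: plate controls were DMSO wells with enzyme for no effect and wells lacking enzyme for full effect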
Target sequence (Q9GZU7 76-261 limits assumed): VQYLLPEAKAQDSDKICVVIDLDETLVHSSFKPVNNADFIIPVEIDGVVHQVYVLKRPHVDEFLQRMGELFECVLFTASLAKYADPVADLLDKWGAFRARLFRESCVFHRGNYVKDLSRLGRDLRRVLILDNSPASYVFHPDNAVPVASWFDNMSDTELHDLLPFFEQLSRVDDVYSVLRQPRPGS
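Assay system: SCP-1 catalytic fragment, aa 76-261 | Buffer or medium: Tris acetate buffer pH 5.5 with MgCl2 and Tween-20 | Compound: One concentration, 20 µM, with 1.0% DMSO | Also added: Phospho 17-mer peptide substrate | Signal: Absorbance at 630 nm | Incubation: 45 min enzyme reaction at room temperature | Measure: % inhibition of SCP-1 phosphate liberation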
DNMT1 block: inhibitors of human DNMT1 | DNMT1 molecular beacon, Hinp1I cleavage, fluorescence | 0.83% of 360,000 active | P26358 | inhibition (reported as % activation of signal), % at 10 µM | AID 588458; in the data active = inhibition above about 50%
LMPTP block: LMPTP (human) inhibition; 0.22% of 360,000 active; inhibition, % at 20 µM; AID 651560; recombinant LMPTP-A, OMFP fluorogenic substrate, fluorescence intensity; P24666;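 active = compounds that cut the enzyme signal by at least half of the control window in the single-dose screen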;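 also: plate controls were DMSO wells with enzyme plus substrate for no effect and substrate without enzyme for full effect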
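Buffer or medium: Bis-Tris pH 6.0, DTT, detergent; Assay system: LMPTP-A enzyme; Quantity: 0.625 nM enzyme; Detection: endpoint fluorescence intensity; Times: 50 min dark incubation at room temperature; Controls: substrate-only low control, DMSO enzyme-plus-substrate high control; Doses: single 20 µM dose; Read-out: percent inhibition versus substrate-only and uninhibited controls; Reagent: 400 µM OMFP.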
Rpn11 inh: inhibitors of human proteasome Rpn11. human 26S proteasome, Ub4-pepOG fluorescence polarization; 20S core pre-blocked with epoxomicin. inhibition, % at 20 µM. 0.59% of 360,000 active. AID 588493;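 active = inhibition at 20 µM, scaled to each plate's controls, above about 33%, limit read from the data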
Target sequence (O00487 whole entry, looked up): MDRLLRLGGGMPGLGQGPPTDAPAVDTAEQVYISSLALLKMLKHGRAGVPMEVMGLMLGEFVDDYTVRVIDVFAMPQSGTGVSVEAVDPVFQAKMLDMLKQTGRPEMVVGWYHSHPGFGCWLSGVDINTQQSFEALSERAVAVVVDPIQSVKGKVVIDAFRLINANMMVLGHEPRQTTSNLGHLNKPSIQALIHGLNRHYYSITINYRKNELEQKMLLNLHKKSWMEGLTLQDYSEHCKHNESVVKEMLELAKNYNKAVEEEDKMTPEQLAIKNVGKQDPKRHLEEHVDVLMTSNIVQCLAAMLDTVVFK
Scp-1 conf: confirmation of human Scp-1 phosphatase inhibitors | recombinant SCP-1 catalytic domain, phosphate release, malachite green absorbance | inhibition, % at 20 µM | 61% of 2,500 active | shares compounds with Scp-1 inhibitor;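 also: plate controls were DMSO with enzyme for no effect and buffer wells lacking enzyme for full effect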
Scp-1 MG ctr: colorimetric interference in Scp-1 counter-screen; shares compounds with Scp-1 inhibitor; Colorimetric interference counterscreen, malachite green absorbance 630 nm; apparent inhibition (interference), % at 20 µM; 2,500 tested, under 10 active; AID 540313;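 also: compounds added after enzyme reaction finished so only phosphate colour detection is probed; plate controls were DMSO wells with completed Scp-1 reaction for no effect and substrate wells lacking enzyme for full effect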
Scp-1 Tm shift: Scp-1 (human) binding by thermal shift; shares compounds with Scp-1 inhibitor; Recombinant SCP1, Sypro Orange thermal shift Tm; thermal shift relative to vanadate control, % at 40 µM; 25% of 1,500 active; AID 540329;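 active = substances whose mean melting-temperature shift, as a percentage of the reference inhibitor's shift, reaches about 5.3%, limit read from the data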;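 also: 0% = Tm of DMSO wells and 100% = Tm with sodium orthovanadate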
The depositor's hits bear a star; ! = a repeat was not active. Most compounds without a hit are left out; they make up all but 2.3% or so of the library.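 The calls were made as follows, unless noted: active = inhibition of at least 30% at 20 µM; inactive = the rest.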

c1ccc(CCN2CCCCC2)nc1 was read as SUMO1-SIM PPI 0.2, STEP block -2.1, Scp-1 inhibitor -1.0, DNMT1 block -0.7, LMPTP block 0.3 and Rpn11 inh 0.3.
`C1=NCCCN2CCCCC12` (configuration not stated) gave SUMO1-SIM PPI 3.6, STEP block -2.1, DNMT1 block 0.6, LMPTP block -2.0 and Rpn11 inh -4.6.
Screening CCCCOC1OCN(C2CCCCC2)CC1(C)C (configuration not stated) returned SUMO1-SIM PPI 5.8, STEP block -2.9, DNMT1 block -0.6, LMPTP block -3.2 and Rpn11 inh 7.2.
For C[C@@H]1CN([C@H](C)CO)C(=O)CCCn2cc(nn2)CO[C@H]1CN(C)C(=O)Oc1cccc2ccccc12 the results were SUMO1-SIM PPI 3.1, STEP block -0.8, DNMT1 block 0.9, LMPTP block -0.7 and Rpn11 inh -7.6.
For CNC(=O)OCc1n(C)cc[n+]1C the results were SUMO1-SIM PPI 3.7, STEP block -2.8, Scp-1 inhibitor 55.0*, DNMT1 block 0.7, LMPTP block -3.6, Rpn11 inh -2.2, Scp-1 conf 11.2 and Scp-1 MG ctr -1.0.
O=C(Cn1cc(C=C2C(=O)NC(=O)NC2=O)c2ccccc21)NCC1CCCO1 (configuration not stated) was read as SUMO1-SIM PPI -3.2, STEP block -1.3, Scp-1 inhibitor 4.4, DNMT1 block 3.1, LMPTP block -1.3 and Rpn11 inh -2.2.
`Cc1ccsc1/C=C1\C(=O)NC(=S)N(C)C1=O` gave SUMO1-SIM PPI 7.0, STEP block 0.6, Scp-1 inhibitor 6.0, DNMT1 block 3.8, LMPTP block -0.7 and Rpn11 inh 1.0.
Screening CCCCOc1ccc(C(C)=O)cc1Cc1c(O)[nH]c(=S)[nH]c1=O returned SUMO1-SIM PPI 2.5, STEP block -2.4, Scp-1 inhibitor 0.8, DNMT1 block -5.0, LMPTP block -2.2 and Rpn11 inh 1.5.
CC[N+](C)(CC)CCCOC(=O)C(O)(c1ccccc1)C1CCCCC1 (configuration not stated) was read as SUMO1-SIM PPI 2.8, STEP block -2.0, Scp-1 inhibitor 101.6*, DNMT1 block 6.2, LMPTP block -1.8, Rpn11 inh -1.9, Scp-1 conf 78.6*, Scp-1 MG ctr -19.4 and Scp-1 Tm shift -4.6.
Screening O=c1[nH]c(O)c(/C=C2/C=CC(c3cc(Cl)ccc3Cl)=N2)c(=O)[nH]1 returned SUMO1-SIM PPI 56.6*, STEP block 0.3, Scp-1 inhibitor -7.2, DNMT1 block 16.6, LMPTP block 46.0, Rpn11 inh 15.3, Scp-1 conf 24.6 and Scp-1 MG ctr -20.2.
For CN1CCC(n2nccc2N)CC1 the results were SUMO1-SIM PPI 43.3*, STEP block -1.0, Scp-1 inhibitor -6.1, DNMT1 block 2.6, LMPTP block -8.5 and Rpn11 inh 1.3.
NC(=O)c1ccc(N=Cc2c(O)n(Cc3ccco3)c(=O)[nH]c2=O)cc1 was read as SUMO1-SIM PPI 98.9*, STEP block 31.8, Scp-1 inhibitor 87.1*, DNMT1 block 61.5*, LMPTP block 34.1, Rpn11 inh 20.2, Scp-1 conf 67.0*, Scp-1 MG ctr -11.4 and Scp-1 Tm shift -10.1.
`O=C(NN=Cc1ccc(N(CCCl)CCCl)cc1)c1cccc([N+](=O)[O-])c1` gave SUMO1-SIM PPI 13.0, STEP block 1.6, Scp-1 inhibitor 93.3*, DNMT1 block 22.9, LMPTP block 32.7, Rpn11 inh -13.9, Scp-1 conf 71.7*, Scp-1 MG ctr -11.2 and Scp-1 Tm shift 2.6.
`C[N+]12CCC(CC1)C(=C(c1ccccc1)c1ccccc1)C2` gave SUMO1-SIM PPI -3.1, STEP block -2.6, Scp-1 inhibitor 93.9*, DNMT1 block 4.8, LMPTP block -0.4, Rpn11 inh -3.5, Scp-1 conf 78.3*, Scp-1 MG ctr -19.9 and Scp-1 Tm shift -16.6.
`O=P1(NCCCl)OCCC(OO)N1CCCl` (configuration not stated) gave SUMO1-SIM PPI -51.8 and LMPTP block -8.9.
Screening COc1ccc(/C=C2\C(=O)NC(=S)N(C)C2=O)cc1C returned SUMO1-SIM PPI 71.8*, STEP block 95.0*, Scp-1 inhibitor 100.2*, DNMT1 block 93.9*, LMPTP block -0.2, Rpn11 inh 107.2*, Scp-1 conf 69.5*, Scp-1 MG ctr -16.4 and Scp-1 Tm shift -9.2.
Screening COCCCn1c(N)c(C(=O)OCCOC)c2nc3ccccc3nc21 returned SUMO1-SIM PPI 34.0, STEP block 0.7, Scp-1 inhibitor -9.3, DNMT1 block 26.7, LMPTP block 1.5 and Rpn11 inh -3.2.
Screening CC1CCCCC12C(=O)NC(=O)NC2=O (configuration not stated) returned SUMO1-SIM PPI -4.4, STEP block -2.0, Scp-1 inhibitor 7.1, DNMT1 block 0.2, LMPTP block -1.7 and Rpn11 inh -1.1.
Cc1cc(/C=C2\C(=O)NC(=O)N(c3cccc(F)c3)C2=O)c(C)n1-c1ccc(C(=O)O)c(Cl)c1 was read as SUMO1-SIM PPI 1.2, STEP block 19.3, Scp-1 inhibitor 50.9*, DNMT1 block 59.9*, LMPTP block 1.0, Rpn11 inh -3.9, Scp-1 conf 57.7*, Scp-1 MG ctr 3.1 and Scp-1 Tm shift 0.3.
`CCCOc1ccccc1OCC(=O)N1CCN(CC(=O)N2CCOCC2)CC1` gave SUMO1-SIM PPI -6.8, STEP block 1.3, DNMT1 block 3.0, LMPTP block -2.3 and Rpn11 inh 0.6.
`Cc1cc(/C=C2\C(=O)NC(=O)N(Cc3ccccc3Cl)C2=O)c(C)n1-c1ccc(C(=O)O)cc1` gave SUMO1-SIM PPI 20.5, STEP block 2.5, Scp-1 inhibitor 66.2*, DNMT1 block 70.9*, LMPTP block 7.0, Scp-1 conf 66.6*, Scp-1 MG ctr -10.4 and Scp-1 Tm shift -0.9.
`C[N+]1(C)CCc2cc3c(cc2[C@H]1[C@@H]1OC(=O)c2c1ccc1c2OCO1)OCO3` gave SUMO1-SIM PPI 3.4, STEP block 2.1, Scp-1 inhibitor 98.5*!, DNMT1 block -0.7, LMPTP block -1.2, Rpn11 inh 1.6, Scp-1 conf 82.4*, Scp-1 MG ctr -15.3 and Scp-1 Tm shift -24.0.

Compound activity from PubChem.
